Assay results: PMC10213863 (Cell Reports Medicine, 2023)

How the values were obtained:
TLR7/8 = test: Human PBMC cytokine release, TLR7/8 agonists ssRNA or R848; type: cell-based; conditions: human PBMCs, IL-6 as readout
TLR7 [1] = target: T1, TLR7 (Mus musculus, UniProt P58681); test: Chronic TLR7 activation in vivo assay; conditions: 129/Sv mice; R848 plus MHV370 vs R848 plus vehicle
T1 sequence (P58681 27-1050): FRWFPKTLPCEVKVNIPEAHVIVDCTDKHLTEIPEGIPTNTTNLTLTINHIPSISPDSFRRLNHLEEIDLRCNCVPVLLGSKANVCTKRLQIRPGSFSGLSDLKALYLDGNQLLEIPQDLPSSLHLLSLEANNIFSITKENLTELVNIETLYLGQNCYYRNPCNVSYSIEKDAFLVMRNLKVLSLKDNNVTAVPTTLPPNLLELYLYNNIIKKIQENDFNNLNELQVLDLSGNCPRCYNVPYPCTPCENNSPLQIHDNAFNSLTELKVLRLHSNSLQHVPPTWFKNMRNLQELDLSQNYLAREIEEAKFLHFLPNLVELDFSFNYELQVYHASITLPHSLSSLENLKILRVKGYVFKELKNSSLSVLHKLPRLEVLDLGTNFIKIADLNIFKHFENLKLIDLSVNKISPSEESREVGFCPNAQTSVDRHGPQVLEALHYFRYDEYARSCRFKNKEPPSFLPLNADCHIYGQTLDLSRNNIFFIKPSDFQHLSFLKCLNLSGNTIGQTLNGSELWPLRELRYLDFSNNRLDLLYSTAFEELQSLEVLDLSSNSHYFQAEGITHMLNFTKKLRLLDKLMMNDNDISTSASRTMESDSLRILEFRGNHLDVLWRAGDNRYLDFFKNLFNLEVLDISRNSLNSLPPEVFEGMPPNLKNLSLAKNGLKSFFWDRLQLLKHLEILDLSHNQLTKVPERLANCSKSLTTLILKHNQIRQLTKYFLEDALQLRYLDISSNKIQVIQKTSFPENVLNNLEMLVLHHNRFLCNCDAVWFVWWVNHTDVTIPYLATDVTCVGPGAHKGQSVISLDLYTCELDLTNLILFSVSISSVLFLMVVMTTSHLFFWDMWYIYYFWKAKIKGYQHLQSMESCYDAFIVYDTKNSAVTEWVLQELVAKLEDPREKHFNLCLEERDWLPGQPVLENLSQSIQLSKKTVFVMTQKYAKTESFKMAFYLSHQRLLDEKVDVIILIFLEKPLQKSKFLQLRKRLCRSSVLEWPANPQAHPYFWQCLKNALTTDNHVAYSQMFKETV
Outline: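 129/Sv mice (5 per group) received R848 i.p. at 2.5 mg/kg daily for 14 days. From day 7, groups were dosed orally b.i.d. with test compound at 15 mg/kg or with vehicle. Naive mice served as reference. Blood RNA-seq counts were filtered (≥10 counts per million in ≥4 samples) and TMM-normalized in edgeR. Differential expression was analysed with limma.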

TLR7 [2] = target: T1, TLR7; test: Ex vivo PD marker CD69 on B cells vs MHV370 blood exposure in NZB/W F1 mice
Outline: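 NZB/W F1 mice were dosed with test compound in food. Anticoagulated whole blood was diluted 1:1 in RPMI1640 and stimulated with 0.07 μg/mL R848 or medium at 37°C, 5% CO2. CD69 MFI on CD19+ B cells was read by flow cytometry. Drug concentration in whole blood was measured by LC-MS/MS.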

TLR3 = TLR3 (Homo sapiens, UniProt O15455); test: Ramos Blue reporter B cell line, Poly; type: cell-based; conditions: Ramos cells; Poly(I:C) stimulation
Sequence of TLR3 (O15455 24-904): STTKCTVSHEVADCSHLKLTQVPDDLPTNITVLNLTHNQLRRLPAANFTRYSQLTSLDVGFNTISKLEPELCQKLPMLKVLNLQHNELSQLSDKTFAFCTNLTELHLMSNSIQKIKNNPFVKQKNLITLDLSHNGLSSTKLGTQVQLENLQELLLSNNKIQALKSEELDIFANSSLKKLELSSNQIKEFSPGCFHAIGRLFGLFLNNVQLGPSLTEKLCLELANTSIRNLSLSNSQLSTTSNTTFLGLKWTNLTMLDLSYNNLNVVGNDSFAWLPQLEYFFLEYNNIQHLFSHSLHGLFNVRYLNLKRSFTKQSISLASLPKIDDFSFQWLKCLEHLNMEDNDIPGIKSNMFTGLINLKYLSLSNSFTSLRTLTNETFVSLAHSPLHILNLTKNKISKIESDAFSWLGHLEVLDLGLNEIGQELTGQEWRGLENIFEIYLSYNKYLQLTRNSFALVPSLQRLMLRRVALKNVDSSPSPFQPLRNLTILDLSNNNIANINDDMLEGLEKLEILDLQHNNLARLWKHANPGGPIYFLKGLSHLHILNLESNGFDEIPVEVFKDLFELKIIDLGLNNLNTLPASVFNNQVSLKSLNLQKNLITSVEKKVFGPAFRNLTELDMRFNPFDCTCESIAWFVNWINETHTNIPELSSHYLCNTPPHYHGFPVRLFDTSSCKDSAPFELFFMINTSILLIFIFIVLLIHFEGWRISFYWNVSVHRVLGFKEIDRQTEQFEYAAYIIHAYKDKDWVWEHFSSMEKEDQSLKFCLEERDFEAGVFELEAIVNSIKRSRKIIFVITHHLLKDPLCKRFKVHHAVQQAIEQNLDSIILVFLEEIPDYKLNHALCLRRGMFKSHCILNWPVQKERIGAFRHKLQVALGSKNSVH
Outline: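 Ramos Blue B reporter cells were pre-treated 30 min at 37°C, 5% CO2 with increasing concentrations of test compound or 0.25% v/v DMSO. They were then stimulated with the respective agonist, and reporter activity was read.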

[3] = test system: SLE immune-complex-driven IFN-α response in PBMCs; test: IFN-α release from PBMCs stimulated with SLE patient sera immune complexes; type: cell-based, human; conditions: PBMCs
TLR7 [4] = target: T2, TLR7 (Homo sapiens, UniProt Q9NYK1); test: Human whole blood assay, ssRNA-IFN-α; type: cell-based
T2 sequence (Q9NYK1 27-1049): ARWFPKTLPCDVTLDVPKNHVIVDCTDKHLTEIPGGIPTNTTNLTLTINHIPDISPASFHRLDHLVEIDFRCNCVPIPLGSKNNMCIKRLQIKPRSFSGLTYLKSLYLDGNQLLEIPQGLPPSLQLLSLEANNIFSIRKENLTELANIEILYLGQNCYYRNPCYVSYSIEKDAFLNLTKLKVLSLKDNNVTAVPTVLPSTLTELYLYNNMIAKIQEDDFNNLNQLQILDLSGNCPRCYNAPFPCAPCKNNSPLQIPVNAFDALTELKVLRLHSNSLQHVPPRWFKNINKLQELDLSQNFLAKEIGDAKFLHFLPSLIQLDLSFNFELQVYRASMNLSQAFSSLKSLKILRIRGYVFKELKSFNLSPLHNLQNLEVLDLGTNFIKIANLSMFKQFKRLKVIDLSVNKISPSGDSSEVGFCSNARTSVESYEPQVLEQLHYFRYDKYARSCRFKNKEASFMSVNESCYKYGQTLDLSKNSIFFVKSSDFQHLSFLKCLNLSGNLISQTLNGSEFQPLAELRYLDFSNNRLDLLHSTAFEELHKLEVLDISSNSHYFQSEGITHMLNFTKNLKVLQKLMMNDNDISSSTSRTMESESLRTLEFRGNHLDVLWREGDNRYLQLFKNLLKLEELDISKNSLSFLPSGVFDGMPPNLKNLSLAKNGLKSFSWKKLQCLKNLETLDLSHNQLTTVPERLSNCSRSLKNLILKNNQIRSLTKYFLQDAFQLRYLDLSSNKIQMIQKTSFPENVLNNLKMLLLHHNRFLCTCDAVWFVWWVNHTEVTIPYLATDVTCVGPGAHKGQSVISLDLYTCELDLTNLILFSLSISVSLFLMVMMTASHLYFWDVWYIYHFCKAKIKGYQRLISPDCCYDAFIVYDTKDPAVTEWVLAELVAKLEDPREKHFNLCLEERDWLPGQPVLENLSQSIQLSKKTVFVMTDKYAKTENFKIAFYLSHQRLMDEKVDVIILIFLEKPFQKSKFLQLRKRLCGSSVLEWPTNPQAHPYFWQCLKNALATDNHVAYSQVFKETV
Outline: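 Fresh human blood or 129/Sv mouse blood was taken into citrate and diluted 1:1 with RPMI1640. It was pre-incubated 30 min at 37°C, 5% CO2 with increasing concentrations of test compound or 0.25% v/v DMSO (final). Blood was then stimulated with TLR agonists at doses from earlier work, or with R848 (3 μM), and cytokines were quantified. Viability was checked by ATPlite luminescence.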

## Cc1cc(N2CCc3c(c(C)nn3CC34CCC(NC(=O)[C@@H]5COCCN5)(CC3)CC4)C2)c2cnn(C)c2n1 [MHV370, (S)-N-(4-((5-(1,6-dimethyl-1H-pyrazolo[3,4-b]pyridin-4-yl)-3-methyl-4,5,6,7-tetrahydro-1H-pyrazolo[4,3-c]pyridin-1-yl)methyl)bicyclo[2.2.2]octan-1-yl)morpholine-3-carboxamide]
TLR7/8
  mode of antagonism (Schild analysis): competitive and reversible antagonist
TLR7 [1]
  inflammatory pathways (ISGs, TLR and TNF pathways), gene set enrichment in blood: all downregulated
TLR7 [2]
  IC50: 35 nM
TLR3
  inhibitory activity against TLR3: no or very limited inhibitory activity
[3]; MHV370 0.3 μM
  immune-complex-driven responses, sera expressing dsDNA antibodies: blocked to a much lesser extent
  immune-complex-driven responses, sera positive for RNP/Sm and/or SS-A, or RNP/Sm and/or SS-A plus dsDNA autoantibodies: completely blocked
[3]; MHV370 1–10 nM combined with variable concentrations of HCQ, SLE immune complexes
  IFN-α suppression, MHV370 added to HCQ: almost complete suppression
TLR7 [4]
  IC50: 8.4 ± 1 nM
